In brackets after ≈: the same amount, converted by molar mass. Activity calls are given as the source filed them. No cut-off for these calls is given here.
Tests used:
Candida albicans [1] = assay: Antifungal activity against Candida albicans ATCC 10231 at […] ug/mL incubated for 1 hr by propidium iodide staining-based fluorescence microscopic method; assay type: functional
Candida albicans [2] = assay: Antifungal activity against itraconazole and fluconazole resistant Candida albicans ATCC 90819 after 48 hrs by broth dilution method; assay type: functional
Procedure, shortened: (§1)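 CLSI M27-A3 broth microdilution with minor modifications. Overnight YPD culture grown at 35 °C, 200 rpm, adjusted to OD600 0.12, diluted in RPMI 1640 buffered to pH 7.0 with 0.165 M MOPS to a final 1–2 × 10^3 CFU/mL. Test compounds at 0.015–31.3 µg/mL, 48 h at 35 °C, DMSO <1.25%. […] Triplicate.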

[3] = Aqueous solubility of the compound; assay type: physicochemical; settings: buffer
[4] = Solubility of the compound in DMSO; assay type: physicochemical
Nakaseomyces glabratus [5] = assay: Antifungal activity against Candida glabrata ATCC 2001 after 48 hrs by broth dilution method; assay type: functional, CBS 138
Candida parapsilosis [6] = assay: Antifungal activity against Candida parapsilosis ATCC 22019 after 48 hrs by broth dilution method; assay type: functional
Candida albicans [7] = assay: Antifungal activity against Candida albicans ATCC 10231 at 7.8 ug/mL incubated for 1 hr by propidium iodide staining-based fluorescence microscopic method; assay type: functional
Procedure, shortened: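 C. albicans ATCC 10231 grown overnight in YPD broth at 35 °C with shaking at 200 rpm, then transferred to RPMI 1640. Cells were exposed to drug and stained with propidium iodide, which enters only cells with compromised membranes. Uptake was judged by fluorescence microscopy against an untreated control.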

Candida albicans [8] = assay: Antifungal activity against itraconazole and fluconazole susceptible Candida albicans ATCC MYA-2876 after 48 hrs by broth dilution method; assay type: functional
Candida albicans [9] = assay: Antifungal activity against itraconazole and fluconazole susceptible Candida albicans ATCC MYA-2310 after 48 hrs by broth dilution method; assay type: functional
Candida albicans [10] = assay: Antifungal activity against Candida albicans ATCC 64124 after 48 hrs by broth dilution method; assay type: functional; procedure, shortened: as §1
Pichia kudriavzevii = assay: Antifungal activity against Candida krusei ATCC 6258 after 48 hrs by broth dilution method; assay type: functional
Procedure, shortened: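 Yeasts tested per CLSI M27-A3 with minor changes. An overnight YPD culture (35 °C, 200 rpm) was adjusted to OD600 0.12 and diluted in MOPS-buffered RPMI 1640 (pH 7.0) to a final 1–2 × 10^3 CFU/mL. Compounds 0.015–31.3 µg/mL, DMSO <1.25%.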

Candida albicans [11] = assay: Inhibition of 14alpha-demethylase in Candida albicans ATCC 10231 assessed as ergosterol levels at […] by GC-MS analysis; design: scale not given: the % may be the effect or the level left
Candida albicans [12] = assay: Inhibition of 14alpha-demethylase in Candida albicans ATCC 10231 assessed as 14alpha-methyl ergosta-8,24(28)-dien-3beta,6alpha-diol levels at […] by GC-MS analysis; design: scale not given: the % may be the effect or the level left
Candida parapsilosis [13] = assay: Fungistatic activity against Candida parapsilosis ATCC 22019 at 1 to 4 times MIC incubated for 24 hrs by time kill assay; assay type: functional
Procedure, shortened: (§2)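 Overnight YPD cultures diluted in RPMI 1640 to an inoculum of 1–4 × 10^5 CFU/mL. […] Final volume 4 mL, 35 °C, 200 rpm, 24 h. Sampled at 0, 3, 6, 9, 12 and 24 h, serially diluted and plated on PDA. Colonies counted after 48 h (24 h for strain A). Detection limit 100 CFU/mL. Duplicate.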

Candida albicans [14] = assay: Antifungal activity against itraconazole and fluconazole resistant Candida albicans ATCC MYA-1003 after 48 hrs by broth dilution method; assay type: functional; procedure, shortened: as §1
Nakaseomyces glabratus [15] = assay: Fungistatic activity against Candida glabrata ATCC 2001 at 4 times MIC incubated for 24 hrs by time kill assay; assay type: functional; settings: CBS 138; procedure, shortened: as §2
Candida albicans [16] = assay: Inhibition of 14alpha-demethylase in Candida albicans ATCC 10231 assessed as total sterol levels at 0.12 ug/mL by GC-MS analysis; design: scale not given: the % may be the effect or the level left
Candida albicans [17] = assay: Inhibition of 14alpha-demethylase in Candida albicans ATCC 10231 assessed as ergosterol levels at 0.12 ug/mL by GC-MS analysis; design: scale not given: the % may be the effect or the level left
Procedure, shortened: (§3)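 Sterols were extracted from treated C. albicans ATCC 10231 (strain A) cells and profiled by GC-MS. Each sterol (lanosterol, ergosterol, eburicol, 14α-methyl ergosta-8,24(28)-diene-3β,6α-diol) is reported as a percentage of the sterol composition. A DMSO-treated culture served as the no-drug comparison.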

Aspergillus nidulans [18] = assay: Antifungal activity against Aspergillus nidulans ATCC 38163 after 48 hrs in the presence of 10% FBS by broth dilution method; assay type: functional; settings: ATCC 38163, 48 h
Aspergillus terreus = assay: Antifungal activity against Aspergillus terreus ATCC MYA-3633 after 48 hrs by broth dilution method; assay type: functional
Procedure, shortened: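 Molds tested per CLSI M38-A2. Spores were harvested from sporulating PDA cultures by filtering through glass wool and counted on a hemocytometer. Serial dilutions (0.03–31.3 µg/mL) were made in RPMI 1640 buffered to pH 7.0 with 0.165 M MOPS, final inoculum 5 × 10^5 CFU/mL.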

Candida parapsilosis [19] = assay: Antifungal activity against Candida parapsilosis ATCC 22019 after 48 hrs in the presence of 10% FBS by broth dilution method; assay type: functional; settings: Lodderomyces parapsilosis, ATCC 22019, 48 h
Candida albicans [20] = assay: Inhibition of 14alpha-demethylase in Candida albicans ATCC 10231 assessed as eburicol levels at 0.12 ug/mL by GC-MS analysis; design: scale not given: the % may be the effect or the level left; procedure, shortened: as §3
Candida albicans [21] = assay: Inhibition of 14alpha-demethylase in Candida albicans ATCC 10231 assessed as lanosterol levels at 0.12 ug/mL by GC-MS analysis; design: scale not given: the % may be the effect or the level left; procedure, shortened: as §3
Candida albicans [22] = assay: Inhibition of 14alpha-demethylase in Candida albicans ATCC 10231 assessed as 14alpha-methyl ergosta-8,24(28)-dien-3beta,6alpha-diol levels at 0.12 ug/mL by GC-MS analysis; design: scale not given: the % may be the effect or the level left; procedure, shortened: as §3
Candida albicans [23] = assay: Antibiofilm activity against voriconazole resistant Candida albicans ATCC 64124 sessile cells incubated for 24 hrs by XTT reduction assay; assay type: functional; settings: ATCC 64124, 24 h
Procedure, shortened: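 Strain B grown overnight in YPD broth at 35 °C, diluted to OD600 0.1 (~10^6 CFU/mL), then grown statically for 24 h at 37 °C to form biofilm. Washed with PBS, then drug in RPMI 1640 at 0.12–62.5 µg/mL for 24 h at 37 °C. Read-out: XTT 0.5 mg/mL with menadione 1 µM, 2 h, A490. SMIC50/SMIC80 are 50%/80% decreases versus drug-free biofilm. Duplicate.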

Candida albicans [24] = assay: Antifungal activity against itraconazole and fluconazole resistant Candida albicans ATCC MYA-1237 after 48 hrs by broth dilution method; assay type: functional; procedure, shortened: as §1
Aspergillus nidulans [25] = assay: Antifungal activity against Aspergillus nidulans ATCC 38163 after 48 hrs by broth dilution method; assay type: functional
Procedure, shortened: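 A. nidulans run per CLSI M38-A2. PDA spores were filtered through glass wool and counted by hemocytometer. Test range 0.03–31.3 µg/mL in MOPS-buffered RPMI 1640 (pH 7.0), final 5 × 10^5 CFU/mL.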

Candida albicans [26] = assay: Fungistatic activity against Candida albicans ATCC 10231 at 1 to 4 times MIC incubated for 24 hrs by time kill assay; assay type: functional; procedure, shortened: as §2

CCCCCCCCCCCCCCOC[C@H]1O[C@H](O[C@@H]2[C@@H](O)[C@H](O[C@H]3O[C@H](CN)[C@@H](O)[C@H](O)[C@H]3N)[C@@H](N)C[C@H]2N)[C@H](O)[C@@H](N)[C@@H]1O
Activity (Candida albicans [1]): Active

OC(Cn1cncn1)(Cn1cncn1)c1ccc(F)cc1F [FLUCONAZOLE]
MIC=<50 (Candida albicans [2]): >408.1 µM | solubility [3]: Soluble | solubility [4]: Soluble | MIC=<50 (Nakaseomyces glabratus [5]): >102.2 µM | MIC=<50 (Candida parapsilosis [6]): 6.4 µM (≈ 1.96 µg/mL) | Activity (Candida albicans [7]): inactive | MIC=<50 (Candida albicans [8]): 50.9 µM (≈ 15.6 µg/mL) | MIC=<50 (Candida albicans [9]): >408.1 µM | MIC=<50 (Candida albicans [10]): >408.1 µM | MIC=<50 (Pichia kudriavzevii): >102.2 µM | Activity (Candida albicans [11]): 95.9% | Activity (Candida albicans [12]): 4.1%

C[C@@H](c1ncncc1F)[C@](O)(Cn1cncn1)c1ccc(F)cc1F [VORICONAZOLE]
Activity (Candida parapsilosis [13]): Active | MIC=<50 (Candida albicans [2]): 5.6 µM (≈ 1.96 µg/mL) | MIC=<50 (Candida albicans [14]): 5.6 µM (≈ 1.96 µg/mL) | Activity (Nakaseomyces glabratus [15]): Active | Activity (Candida albicans [16]): 1.56 to 2.79% | Activity (Candida albicans [17]): 64.9% | MIC (Aspergillus nidulans [18]): 0.12 µg/mL | MIC=<50 (Aspergillus terreus): 0.34 µM (≈ 0.119 µg/mL) | MIC=<50 (Nakaseomyces glabratus [5]): 0.17 µM (≈ 0.0594 µg/mL) | MIC (Candida parapsilosis [19]): 0.015 µg/mL | Activity (Candida albicans [20]): 2.14% | Activity (Candida albicans [21]): 18.5% | MIC=<50 (Candida parapsilosis [6]): <0.06 µM | Activity (Candida albicans [22]): 10.1% | MIC=<50 (Candida albicans [8]): 5.6 µM (≈ 1.96 µg/mL) | MIC=<50 (Candida albicans [9]): 2.8 µM (≈ 0.978 µg/mL) | MIC50 (Candida albicans [23]): 62.5 µg/mL (≈ 179 µM) | MIC80 (Candida albicans [23]): 62.5 µg/mL (≈ 179 µM) | MIC=<50 (Candida albicans [10]): 11.2 µM (≈ 3.91 µg/mL) | MIC=<50 (Pichia kudriavzevii): 0.34 µM (≈ 0.119 µg/mL) | MIC=<50 (Candida albicans [24]): 22.3 µM (≈ 7.79 µg/mL) | MIC=<50 (Aspergillus nidulans [25]): 0.34 µM (≈ 0.119 µg/mL) | Activity (Candida albicans [26]): Active
